Consider three molecules from PMC8798964 (Translational Cancer Research, 2021).

As usually defined, the Kp is the ratio of the level in a tissue or fluid to that in plasma or blood.

For data set [1], the system named is SU-DHL-6 cells. The data set can be described thus: Apoptosis assay. Format: cell-based. A digest of the protocol:
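SU-DHL-6 cells kept in RPMI 1640 with 10% heat-inactivated FBS and penicillin/streptomycin at 37 °C, 5% CO2. Seeded at 4×10^5/mL and left 24 h, then exposed to one of three concentrations of test compound, or DMSO control, for 24 or 48 h. Stained with Annexin V/7-AAD and read by flow cytometry. Live, early apoptotic and late apoptotic/dead populations counted.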

Data set [2] concerns PCNSL. The conditions noted are these: cited from earlier work.
Data set [3] is described as follows: Ibrutinib concentration in CSF of a PCNSL patient. It is filed as in vivo. The following applies: human, po, 560 mg.
A short description of data set [4]: Pharmacokinetic study: plasma and brain concentration after a single oral dose. It is filed as in vivo, SD rats. The conditions noted are these: for Kp: male, SD, rat, brain/plasma, po. A digest of the protocol: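 Male SD rats (219.0–260.5 g), fasted overnight until 4 h post-dose, given one oral dose of 10, 15 or 55 mg/kg depending on compound. n=3 per time point (0.25–24 h). Jugular blood in K2EDTA; plasma by spinning at 4 °C. Brains taken after decapitation, homogenised in 3-fold saline. Samples precipitated with acetonitrile plus internal standards, then LC-MS/MS. Brain/plasma ratio calculated at Cmax.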

Where [5] appears, read: phase II, monotherapy 560 mg/day, intent-to-treat analysis.

Like-named read-outs stand apart in the source and are kept apart here.

For `C=CC(=O)N1CCC[C@@H](n2nc(-c3ccc(Oc4ccccc4)cc3)c3c(N)ncnc32)C1` [ibrutinib], the Induction of apoptosis entry in data set [1] (SU-DHL-6, 0.5 µM) was “not observed”; in data set [1] (SU-DHL-6, 5 µM, 24 and 48 hours), “subtle”; in data set [1] (SU-DHL-6, 50 µM, 24 and 48 hours), “prominent”. Also, the Disease control rate in data set [2] (phase II, monotherapy 560 mg/day, evaluable patients) is listed as 70%; in data set [2] (setting [5]) it was 62%. The Stable diseases in data set [2] (setting [5]) is recorded as 10%. Besides, the “Objective response rate (ORR)” value in data set [2] (recurrent PCNSL patients, single drug, two clinical trials) is recorded as 50–70%. Moreover, in data set [2] (refractory and recurrent PCNSL, 10 of 13 patients), the Clinical responses is recorded as 77%. Moreover, the “Patients who achieved CR” value in data set [2] (refractory and recurrent PCNSL, cohort of 13) is on record as “five”. In data set [3], this molecule displayed a concentration at 2 h of 0.309 ng/mL. Besides, in data set [4], the Kp worked out at 0.098.
Regarding `CC#CC(=O)N1CC[C@@H](n2c(=O)n(-c3ccc(Oc4ccccc4)cc3)c3c(N)ncnc32)C1` [tirabrutinib], the Induction of apoptosis entry in data set [1] (SU-DHL-6, three concentrations, 24 or 48 hours) is listed as “only induced when cells were treated with high dose tirabrutinib for a relatively longer period of time (50 µM, 48 h)”. The ORR rate in data set [2] (phase I/II trial, relapsed/refractory PCNSL patients) was 64%. The molecule also displayed a Kp in data set [4] of 0.085.
In the case of `C=CC(=O)N1CCC([C@@H]2CCNc3c(C(N)=O)c(-c4ccc(Oc5ccccc5)cc4)nn32)CC1` [zanubrutinib], in data set [1] (SU-DHL-6, 50 µM, after another 24 hours (48 h)), the Pro-apoptosis effect result is “maintained”. Moreover, the Induction of apoptosis result is recorded as “good ability in inducing cell apoptosis” in data set [1] (SU-DHL-6, 24 hours, 0.5 µM or higher) and “cells recovered from apoptosis” in data set [1] (SU-DHL-6, lower concentration, after another 24 hours (48 h)). The “Unbound concentration in brain” value in data set [4] (SD rats, 15 mg/kg orally, 4 hours after administration) is given as “below the limit of detection”. This molecule also had a Kp in data set [4] of 0.035.
